According to article PMC3703919 (Clinical cancer research : an official journal of the …, 2009):

Columns and labels:
[1] = test system: patients with advanced solid tumors; assay: Phase I dose escalation: toxicity assessment; assay type: in vivo, human
Outline: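 Cohorts of three started at 100 μg/kg s.c. daily ×5 per 21-d cycle, with planned levels of 100–1,000 μg/kg. One DLT expanded a cohort to six. DLT was grade ≥3 toxicity at least possibly treatment-related, and MTD allowed ≤1/6 with DLT. Exam and labs ran weekly in cycle 1, then on day 1 of later cycles, graded by CTCAE v3.0.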

[2] = Pharmacokinetics: plasma Ang-; assay type: in vivo, human
[3] = 18 patients, 100-700 μg/kg s.c. daily x5 every 21 d, CTCAE v3.0, count

## CC[C@H](C)[C@H](NC(=O)[C@H](Cc1ccc(O)cc1)NC(=O)[C@@H](NC(=O)[C@H](CCCNC(=N)N)NC(=O)[C@@H](N)CC(=O)O)C(C)C)C(=O)N[C@@H](Cc1c[nH]cn1)C(=O)N1CCC[C@H]1C(=O)O [Ang-(1-7), Angiotensin-(1-7)]
[1]; 400 μg/kg, one patient with metastatic pancreatic cancer, first cycle
  SAE possibly related to Ang-(1-7): grade 3 deep vein thrombosis
[1]; 700 μg/kg dose
  dose-limiting toxicities encountered: stroke (grade 4) and reversible cranial neuropathy (grade 3)
[1]; [3]
  Cerebrovascular ischemia, grade 2, adverse events at least possibly related to treatment: 0
  Cerebrovascular ischemia, grade 3, adverse events at least possibly related to treatment: 0
  Cerebrovascular ischemia, grade 4, adverse events at least possibly related to treatment: 1
  Cerebrovascular ischemia, total, adverse events at least possibly related to treatment: 1
  Fatigue, grade 2, adverse events at least possibly related to treatment: 2
  Fatigue, grade 3, adverse events at least possibly related to treatment: 0
  Fatigue, grade 4, adverse events at least possibly related to treatment: 0
  Fatigue, total, adverse events at least possibly related to treatment: 2
  Gingival regression, grade 2, adverse events at least possibly related to treatment: 1
  Gingival regression, grade 3, adverse events at least possibly related to treatment: 0
  Gingival regression, grade 4, adverse events at least possibly related to treatment: 0
  Gingival regression, total, adverse events at least possibly related to treatment: 1
  Hypocalcemia, grade 2, adverse events at least possibly related to treatment: 1
  Hypocalcemia, grade 3, adverse events at least possibly related to treatment: 0
  Hypocalcemia, grade 4, adverse events at least possibly related to treatment: 0
  Hypocalcemia, total, adverse events at least possibly related to treatment: 1
  Muscle weakness, grade 2, adverse events at least possibly related to treatment: 1
  Muscle weakness, grade 3, adverse events at least possibly related to treatment: 0
  Muscle weakness, grade 4, adverse events at least possibly related to treatment: 0
  Muscle weakness, total, adverse events at least possibly related to treatment: 1
  Musculoskeletal pain, grade 2, adverse events at least possibly related to treatment: 2
  Musculoskeletal pain, grade 3, adverse events at least possibly related to treatment: 0
  Musculoskeletal pain, grade 4, adverse events at least possibly related to treatment: 0
  Musculoskeletal pain, total, adverse events at least possibly related to treatment: 2
  Neuropathy, cranial, grade 2, adverse events at least possibly related to treatment: 0
  Neuropathy, cranial, grade 3, adverse events at least possibly related to treatment: 1
  Neuropathy, cranial, grade 4, adverse events at least possibly related to treatment: 0
  Neuropathy, cranial, total, adverse events at least possibly related to treatment: 1
  Orthostasis, grade 2, adverse events at least possibly related to treatment: 1
  Orthostasis, grade 3, adverse events at least possibly related to treatment: 0
  Orthostasis, grade 4, adverse events at least possibly related to treatment: 0
  Orthostasis, total, adverse events at least possibly related to treatment: 1
  Thrombosis/thrombus/embolism, grade 2, adverse events at least possibly related to treatment: 0
  Thrombosis/thrombus/embolism, grade 3, adverse events at least possibly related to treatment: 1
  Thrombosis/thrombus/embolism, grade 4, adverse events at least possibly related to treatment: 0
  Thrombosis/thrombus/embolism, total, adverse events at least possibly related to treatment: 1
[1]; all dose levels 100-700 μg/kg, 18 patients
  hematologic toxicity: No hematologic toxicity was observed
[1]; all dose levels, 18 patients
  bleeding complications or episodes of hypertension: No bleeding complications or episodes of hypertension were observed
  patients with mild muscle cramps: three
  treatment-related deaths: no treatment-related deaths
[1]; s.c. once daily for 5 consecutive days on a 3-week cycle
  recommended phase II dose: 0.4 mg/kg
[2]; human, sc
  Tmax: 1 h
[2]; s.c. 100-700 μg/kg, RIA
  dose-dependent increases in drug exposure: observed only at the highest dose level
